The series in a line: Toxicity liver stage against HepG2, at 10uM. The class given is cell-based. Details: test concentration 10 uM, cell line HepG2-A16-CD81EGFP. The settings on record: human, HepG2-A16-CD81EGFP cells; read-out: INHIBITION
The essentials: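 Uninfected HepG2-A16-CD81EGFP cells, 3 × 10^3 per well, 1536-well, plated on prespotted compound at 10 μM final, parasite-free screening media added to match infected plates; puromycin 10 μM positive, DMSO 0.5% negative; run in parallel with 48 h PbLuc assay at 37 °C, 5% CO2; viability by CellTiter-Glo luminescence, normalized to controls.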
With `COC(=O)CCNC(=O)c1coc(COc2ccc(F)cc2)n1`, the cytotoxicity at 10 µM is -4.1%.

Consider `CCN(CC1CCCO1)S(=O)(=O)N1CCCCCC1` (stereo not drawn), for which the cytotoxicity at 10 µM is -1%.

Consider `Cc1nn(C)c(C)c1C1CCCN1CC(=O)Nc1ccc(Cl)cn1` (stereo not drawn), for which the cytotoxicity at 10 µM is -7.1%.

In the case of `COCCN1CC[C@H]2OCC[C@@H](C(=O)N3CCCO3)[C@H]2C1`, the cytotoxicity at 10 µM came to 4.55%.

Consider `Cc1nc(CN2CCN(S(=O)(=O)N3CCCCC3)CC2)oc1C`, for which the cytotoxicity at 10 µM is 3.64%.

In the case of `COC(=O)[C@@H]1CN(C(=O)Nc2ccccc2)CCN1C(C)=O`, the cytotoxicity at 10 µM was 4.23%.

As for `O=C(NCCN1CCCC1)c1cc2c(s1)CCN2c1ncccn1`, the cytotoxicity at 10 µM is -108%.

Turning to `CN1CC(=O)N(c2cccc(F)c2)CC12CCN(CC1CC1)C2` (stereo not drawn), the cytotoxicity at 10 µM came out at 2.26%.

Take `Cn1cnc(-c2nc(C(=O)NCCN3CCOCC3)c3ccccn23)c1`: the cytotoxicity at 10 µM is -103%.

For `CC(C)Nc1nc2c(cc1C(=O)O)CCN(Cc1ccsc1)CC2`, the cytotoxicity at 10 µM was 0.676%.

Consider `Cc1ccc(F)c(OC2(C(=O)O)CCN(C(=O)N3CCCC3)CC2)c1`, for which the cytotoxicity at 10 µM was -3.94%.

In the case of `CN(C)C(=O)c1ccc2c(c1)N(C)C(CC(=O)NC(C)(C)CO)CO2` (stereo not drawn), the cytotoxicity at 10 µM worked out at 8.38%.

In the case of `Cc1cccc(N2CCN(C(=O)CNCCn3cc(C)cn3)CC2)c1`, the cytotoxicity at 10 µM was -2.83%.

`CC(Cn1cccn1)NCc1csc(-c2cccs2)n1` (stereo not drawn): the cytotoxicity at 10 µM is -8.85%.

Regarding `CC(C)(C)c1ncc(CNc2ccccc2Cn2cncn2)s1`, the cytotoxicity at 10 µM worked out at 48.7%.

On to `CCc1nccn1CC(=O)N1CCN(C2CCc3ccccc3C2)CC1` (stereo not drawn), for which the cytotoxicity at 10 µM is -119%.

Take `CC(C)c1csc(C2CCCN(C(=O)c3ccc(=O)n(C)c3)C2)n1` (stereo not drawn): the cytotoxicity at 10 µM is -48.2%.

Turning to `Cc1c2ncn(CC(=O)N(C)C)c(=O)c2nn1C`, the cytotoxicity at 10 µM was -2.56%.

Turning to `O=S(=O)(N1CCCC1)N1CC(c2ccnc(Nc3ccccn3)n2)C1`, the cytotoxicity at 10 µM was found to be 11.8%.

In the case of `Cc1[nH]ccc1C(=O)Nc1cccc(CN2CCC(O)CC2)c1`, the cytotoxicity at 10 µM came out at 0.149%.

As to `COc1cccc(C(C(=O)O)N(C)Cc2ccc(C)o2)c1` (stereo not drawn), the cytotoxicity at 10 µM was -1.35%.

For `Cc1cnc(NC2CCN(CC(=O)Nc3ccccc3)CC2)nc1C`, the cytotoxicity at 10 µM was -5.47%.

Consider `COc1cc(C(=O)O)ccc1OCC(=O)NC(C)c1ccc(F)cc1` (stereo not drawn), for which the cytotoxicity at 10 µM is -1.4%.

Turning to `CCOC(=O)c1sc(NC(=O)CN2C(=O)CCC2=O)c(C#N)c1C`, the cytotoxicity at 10 µM is -6.93%.

Take `N#Cc1ccc(C(=O)NS(=O)(=O)c2ccc(F)c(F)c2)cc1`: the cytotoxicity at 10 µM was -4.11%.

On to `Cc1noc(C(C)C)c1C(=O)NCCCN1CCCCCC1=O`, for which the cytotoxicity at 10 µM was found to be 1.91%.

In the case of `Cc1nc(C2CCCN(C(=O)c3c[nH]c(C(C)C)n3)C2)no1` (stereo not drawn), the cytotoxicity at 10 µM was -7.52%.

Consider `Cc1ncsc1C(=O)N1CCC(c2ncncc2-c2ccnc(N)c2)C1` (stereo not drawn), for which the cytotoxicity at 10 µM was -0.197%.

Consider `O=C(CN1CCOCC1)Nc1cc(C(F)(F)F)ccc1-n1cccc1`, for which the cytotoxicity at 10 µM stood at 8.32%.

Take `C[S+]([O-])CCCNCc1cc(F)ccc1Br` (stereo not drawn): the cytotoxicity at 10 µM amounted to 0.732%.

With `Cc1cnc(CN(C)Cc2cc3c(cc2OC(F)F)OCO3)o1`, the cytotoxicity at 10 µM was -8.78%.

For the molecule `Cc1cnn(CC2CCCN2c2ncnc3ccccc23)c1` (stereo not drawn), the cytotoxicity at 10 µM was determined as 46.8%.

With `CCCOCC1CCN(C(=O)c2cnc(C)nc2O)C1` (stereo not drawn), the cytotoxicity at 10 µM is -3.15%.

As to `Cc1nnc2n1CCN(c1nn3cc(C(C)(C)C)nc3s1)C2`, the cytotoxicity at 10 µM was -0.903%.

As to `Cc1cc(C(=O)N2CCCC(n3nc(C)cc3C)C2)on1` (stereo not drawn), the cytotoxicity at 10 µM is -7.69%.

For the molecule `O=C(NC(c1ccc(Cl)cc1)c1cccnc1)C1CC1` (stereo not drawn), the cytotoxicity at 10 µM was -3.94%.

With `CCc1cc(C(=O)N2CCC(c3cc4ncccc4cn3)CC2)on1`, the cytotoxicity at 10 µM was -13%.

For the molecule `Cc1cccc(C)c1Nc1noc2c1CN(C(=O)c1ccnn1C)CC2`, the cytotoxicity at 10 µM amounted to 7.3%.

For the molecule `Cc1nc(CC(=O)NCCNc2nccc(C(F)(F)F)n2)cs1`, the cytotoxicity at 10 µM was 14.3%.

Turning to `CN1CCC(CNC(=O)c2cccc(CN3CCCCCC3)c2)C1` (stereo not drawn), the cytotoxicity at 10 µM was -5.39%.

`O=c1[nH]c(NCCCO)nc2c1C1(CCCC1)Cc1ccccc1-2`: the cytotoxicity at 10 µM came to 8.79%.

As for `Cc1cccc(CN2CCN(C(=O)c3cc(Cl)c[nH]c3=O)CC2)c1`, the cytotoxicity at 10 µM was determined as 1.47%.

As for `Cc1nc(NCCCn2cccn2)c2c(n1)c(C)nn2C`, the cytotoxicity at 10 µM was 6.64%.

Turning to `CCCS(=O)(=O)N1CC[C@H]2OCC[C@@]2(c2nnc(C)o2)C1`, the cytotoxicity at 10 µM turned out to be 8.43%.

For `Cn1ncc2ccc(C3CCCN(Cc4ccsc4)C3)nc21` (stereo not drawn), the cytotoxicity at 10 µM turned out to be 8.61%.

As to `Cc1nc(CN(C)c2cc(N3CCCC3CO)ncn2)cs1` (stereo not drawn), the cytotoxicity at 10 µM is 4.53%.

For `CC(C)c1nc(C2CCCN2Cc2ccn(C)c(=O)c2)no1` (stereo not drawn), the cytotoxicity at 10 µM is -12.2%.

In the case of `CC(C)Nc1ncnc2c1CCN(C(=O)c1ccncc1F)CC2`, the cytotoxicity at 10 µM was determined as 4.76%.

For the molecule `CCN1CCCC(c2cc(Nc3cnccn3)nc(C)n2)C1` (stereo not drawn), the cytotoxicity at 10 µM was -12.9%.

With `O=C(CCc1cc(Cl)no1)N1CCCCC1CCN1CCOCC1` (stereo not drawn), the cytotoxicity at 10 µM was -9.97%.

For the molecule `CC(C)(C)SCCCC(=O)N1CCC(Nc2cccnn2)CC1`, the cytotoxicity at 10 µM is -8.26%.

With `CCNC(=O)NC(C)(C)C(=O)NCc1cccc(N2CC=CC2)c1`, the cytotoxicity at 10 µM amounted to 7.35%.

Consider `NC(=O)c1ccc(CN2CCCC(N3CCCC3)C2)cc1` (stereo not drawn), for which the cytotoxicity at 10 µM was -3.63%.

In the case of `CCC1CN(C)c2ccccc2CN1CCn1cncn1` (stereo not drawn), the cytotoxicity at 10 µM came to 9.4%.

Consider `CCOC(=O)c1ccc(CNC(=O)c2ccncc2Cl)o1`, for which the cytotoxicity at 10 µM was found to be 6.93%.

`O=C(c1cnccn1)N1CC2(CCN(Cc3ccsc3)C2)C1`: the cytotoxicity at 10 µM was -4.23%.

As to `Cc1noc(CCCC(=O)N(CC2CCOC2)C2CC2)n1` (stereo not drawn), the cytotoxicity at 10 µM was 13%.

Turning to `Cc1ccc(C(=O)N2CCc3c(CNS(C)(=O)=O)cncc3C2)o1`, the cytotoxicity at 10 µM was -11.3%.

Consider `O=C1CN(S(=O)(=O)CC(F)(F)F)CC(O)CN1CCCc1ccccc1` (stereo not drawn), for which the cytotoxicity at 10 µM is -7.99%.

With `Cc1ncsc1CN(Cc1ccccc1)Cc1ncc[nH]1`, the cytotoxicity at 10 µM was -3.22%.

In the case of `COc1ccc(-c2nc(CCNCc3ccncc3)co2)cc1`, the cytotoxicity at 10 µM was -6.11%.

`Cc1cc2ncc(C(C)NCc3cccnc3)c(C)n2n1` (stereo not drawn): the cytotoxicity at 10 µM is -0.0764%.

Take `O=C(c1cc(Cn2ccc3ccccc32)[nH]n1)N1CCC[C@H]1CO`: the cytotoxicity at 10 µM was -1.99%.

As for `CC(C)C[C@H](N)COc1cccc(F)c1Oc1ccccc1`, the cytotoxicity at 10 µM was -5.08%.

In the case of `Cc1cnc(CN2CCN(c3ccnc(-c4ccccc4)n3)CC2)cn1`, the cytotoxicity at 10 µM came to 3.61%.

Take `COc1ccc(C(O)CN2CC(n3cc(C)cn3)C2)cc1` (stereo not drawn): the cytotoxicity at 10 µM worked out at 4.52%.

Turning to `CCCn1cc(C(=O)NCCS(N)(=O)=O)c2ccccc21`, the cytotoxicity at 10 µM was 5.15%.

On to `CN(C)C1(CNc2ncc(Br)cn2)CCOCC1`, for which the cytotoxicity at 10 µM was -8.66%.

As to `CCC1COCCN1C(=O)NCc1nccn1Cc1ccccc1` (stereo not drawn), the cytotoxicity at 10 µM is -0.457%.

As to `COC(=O)CCC(=O)N(C/C=C/c1ccccc1)CCO`, the cytotoxicity at 10 µM was found to be 3.28%.

As for `Cc1cc(C)n(CC2CN(Cc3nc(C)c(C)o3)CCO2)n1` (stereo not drawn), the cytotoxicity at 10 µM was determined as 4.17%.

For `CCN(Cc1ccc2c(c1)OCCO2)C(=O)NCc1nncn1CC`, the cytotoxicity at 10 µM is -4.35%.

For the molecule `Cc1ccc(-c2ccsc2C(=O)NC2CCS(=O)(=O)C2)cc1` (stereo not drawn), the cytotoxicity at 10 µM came out at 1.07%.

On to `CN1CCCc2cc(CNC(=O)c3cc[n+]([O-])cc3)ccc21`, for which the cytotoxicity at 10 µM was -1.11%.

Regarding `CC(C)NC(=O)[C@@H]1CC[C@@H]2[C@@H](CCN2Cc2cn(C)c3ccccc23)O1`, the cytotoxicity at 10 µM came to 9.49%.

On to `CCN(CC)C(=O)CCc1nc(-c2cnn3c(C)cc(C)nc23)no1`, for which the cytotoxicity at 10 µM was -11.5%.

For `Cn1cc(CN2CCOC(c3cccc(-c4cccc(F)c4)n3)C2)cn1` (stereo not drawn), the cytotoxicity at 10 µM is -11.1%.

In the case of `O=S(=O)(c1cccs1)N1CCCC(c2nccs2)C1` (stereo not drawn), the cytotoxicity at 10 µM was -15%.

Turning to `CC(=O)N1CCCC(C(=O)N2CCC(=Cc3cccc(F)c3)CC2)C1` (stereo not drawn), the cytotoxicity at 10 µM was 12%.

With `O=c1c(CN2CC3CCCN3C[C@@H]2CCO)coc2ccc(Cl)cc12` (stereo partly drawn), the cytotoxicity at 10 µM stood at 3.19%.

Consider `Cn1nnc2c1CCN(C(=O)C1CCC1)C2COCCN1CCCC1` (stereo not drawn), for which the cytotoxicity at 10 µM stood at 11%.

`O=S(=O)(NCC(O)c1ccoc1)c1ccc(Br)s1` (stereo not drawn): the cytotoxicity at 10 µM stood at 5.76%.

Regarding `NC(=O)c1cnc(NC2CCN(c3ccccc3)CC2)c(Cl)c1`, the cytotoxicity at 10 µM amounted to 6.07%.

As for `Cc1nn(CC(=O)Nc2ccc(F)cc2)c(N)c1C#N`, the cytotoxicity at 10 µM is 13.3%.

For the molecule `COC(=O)NC1(C(=O)Nc2ccc(-c3cc[nH]n3)cc2)CCCC1`, the cytotoxicity at 10 µM was -11.2%.

With `CCc1ccccc1OC1CN(C(=O)c2ccnc(OC)c2)C1`, the cytotoxicity at 10 µM is 32.8%.

As to `Cc1cccc(Cn2cc(C)c(N)n2)c1`, the cytotoxicity at 10 µM is -4.14%.

For the molecule `CN(CCNC(=O)c1cccnc1)S(C)(=O)=O`, the cytotoxicity at 10 µM was -0.102%.

As to `COc1ncc(NC(=O)c2ccco2)c(OC)n1`, the cytotoxicity at 10 µM was -3.74%.

As to `Cc1cc(CNC(=O)NCc2cccs2)no1`, the cytotoxicity at 10 µM is -1.87%.

For the molecule `Cn1cccc1C(CNC(=O)COc1ccc(Cl)cc1Cl)N1CCCC1` (stereo not drawn), the cytotoxicity at 10 µM is -8.64%.

`Cc1cnn(CCNCc2c(C)nn(-c3ccccc3)c2C)c1`: the cytotoxicity at 10 µM is -14.1%.

Consider `Cc1cc(=O)c2ccccc2n1CC1CCN(C(C)C)C1` (stereo not drawn), for which the cytotoxicity at 10 µM was 4.64%.

In the case of `C=Cc1ccc(C(=O)N2CCCC(Nc3ccccc3)C2)cc1` (stereo not drawn), the cytotoxicity at 10 µM was -9.01%.

Turning to `COc1cc(C(=O)NC2COc3ccccc3C2)ccc1OCC(N)=O` (stereo not drawn), the cytotoxicity at 10 µM is -22.8%.

`O=C(CCn1cncn1)NC1(c2cccc(Br)c2)CCC1`: the cytotoxicity at 10 µM was -20.2%.

Regarding `Cc1nn(C)c(N(C)C)c1CNCc1cccc(Cn2ccnc2)c1`, the cytotoxicity at 10 µM is -12%.

Regarding `N#Cc1ccc(OCCN2CCc3c(ncn3C3CC3)C2)cc1`, the cytotoxicity at 10 µM is -0.318%.

The values are drawn from ChEMBL document CHEMBL4513216, “Probing the Open Global Health Chemical Diversity Library for Multistage-Active Starting Points for Next-Generation Antimalarials” (ACS Infect Dis, 2020).
